Test results from ChEMBL document CHEMBL1269010, “Phenolic bis-styrylbenzenes as β-amyloid binding ligands and free radical scavengers” (J Med Chem, 2010).
The source made the active and inactive calls. The rule behind the calls is not given here.

What was measured:
[1] = test system: Radical scavenging activity; assay: Antioxidant activity assessed as DPPH radical scavenging activity by spectrophotometric analysis; format: functional
Method in brief: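 DPPH (100 μM) in MeOH mixed with test compound from 0 nM to 5 mM; compounds came from ~15 mM DMSO stocks diluted in MeOH. Loss of absorbance at 517 nm read on a plate reader. Each concentration run in triplicate; IC50 taken from a sigmoidal dose-response fit.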

Mus musculus [2] = species: Mus musculus; assay: Binding affinity to beta-amyloid plaque in APP/PS1 transgenic mouse brain assessed as signal-to-noise ratio after 30 mins by DAPI staining; format: tissue-based
Method in brief: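 Eleven-month-old APP/PS1 mice (Tg2576 × PS1 M146L 6.1) perfusion-fixed with 4% paraformaldehyde; cryosections 10 μm, three per concentration. Stained 30 min with 50 μM compound in 9:1 PBS/EtOH, then washed in 75% EtOH, 95% EtOH and xylene. Imaged through a DAPI filter; S/N taken from five plaque versus five background regions across three plaques per section.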

[3] = Binding affinity to aggregated amyloid beta (1 to 40) by fluorescence titration analysis
[4] = biological target: Amyloid-beta precursor protein (Homo sapiens) (UniProt P05067); assay: Binding affinity to beta-amyloid plaque in brain of patient with Alzheimer's disease after 30 mins by fluorescence microscopy; format: tissue-based
Method in brief: (§1)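 Frozen sections (10 μm) of human AD brain and age-matched control brain. Stained 30 min with 50 μM compound in 9:1 PBS/EtOH, washed in 75% EtOH, 95% EtOH and xylene, then fluorescence-imaged through a DAPI filter.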

[5] = biological target: Amyloid-beta precursor protein (Homo sapiens) (UniProt P05067); assay: Binding affinity to beta-amyloid plaque in normal human brain after 30 mins by fluorescence microscopy; format: tissue-based; method in brief: as §1
Mus musculus [6] = assay: In vivo binding affinity to beta-amyloid plaque in PDAPP transgenic mouse hippocampus CA1 region at 50 mg/kg, ip after 48 hrs; format: functional, organism-based; set-up: dose 50 mg/kg
Method in brief: (§2)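 Ten-month-old PDAPP mice given a single 50 mg/kg ip dose, vehicle 10% DMSO/PBS, with vehicle-only animals as control. Perfused with 4% PFA at 48 h; brain sections postfixed in 4% PFA for 5 min and mounted. CA1 and dentate gyrus plaques imaged by fluorescence microscopy at 10× and 40×.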

Mus musculus [7] = assay: In vivo binding affinity to beta-amyloid plaque in PDAPP transgenic mouse hippocampus dentate gyrus region at 50 mg/kg, ip after 48 hrs; format: functional, organism-based; set-up: dose 50 mg/kg; method in brief: as §2
Mus musculus [8] = assay: In vivo binding affinity to beta-amyloid plaque in mouse hippocampus dentate gyrus region at 50 mg/kg, ip after 48 hrs; format: functional, organism-based; set-up: dose 50 mg/kg

Sequence of Amyloid-beta precursor protein (Homo sapiens) (P05067 whole entry): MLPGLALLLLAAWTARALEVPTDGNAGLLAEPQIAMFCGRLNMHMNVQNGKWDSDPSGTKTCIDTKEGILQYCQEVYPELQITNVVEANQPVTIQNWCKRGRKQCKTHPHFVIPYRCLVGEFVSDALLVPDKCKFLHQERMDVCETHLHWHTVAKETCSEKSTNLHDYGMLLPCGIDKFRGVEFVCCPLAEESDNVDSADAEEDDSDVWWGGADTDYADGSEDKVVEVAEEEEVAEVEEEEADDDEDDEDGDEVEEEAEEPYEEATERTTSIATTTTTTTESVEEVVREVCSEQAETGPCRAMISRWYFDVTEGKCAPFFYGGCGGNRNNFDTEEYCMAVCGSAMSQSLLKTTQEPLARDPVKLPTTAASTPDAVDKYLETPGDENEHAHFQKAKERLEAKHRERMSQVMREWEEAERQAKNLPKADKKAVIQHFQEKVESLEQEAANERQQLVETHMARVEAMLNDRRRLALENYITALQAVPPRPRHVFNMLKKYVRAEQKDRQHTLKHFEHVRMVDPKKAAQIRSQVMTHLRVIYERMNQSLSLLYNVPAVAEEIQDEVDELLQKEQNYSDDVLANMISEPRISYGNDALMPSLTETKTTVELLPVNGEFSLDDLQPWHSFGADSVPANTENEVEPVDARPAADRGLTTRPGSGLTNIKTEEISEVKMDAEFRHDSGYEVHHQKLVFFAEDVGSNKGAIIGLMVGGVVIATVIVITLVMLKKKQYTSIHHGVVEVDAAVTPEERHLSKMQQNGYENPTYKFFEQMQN

IC50 [1] [µM] | Ratio (Mus musculus [2]) | Kd [3] [µM] | Activity [4] | Activity [5] | SMILES | Activity (Mus musculus [6]) | Activity (Mus musculus [7]) | Activity (Mus musculus [8])
62 | – | – | – | – | Oc1ccc(/C=C/c2cc(O)cc(O)c2)cc1 [RESVERATROL] | – | – | –
45 | 5.9 | 0.054 | – | – | Oc1ccc(C#Cc2ccc(C#Cc3ccc(O)cc3)cc2)cc1 | – | – | –
> 100 | 9.1 | 0.26 | – | – | Oc1ccc(/C=C/c2ccc(/C=C/c3ccc(O)c(O)c3)cc2)cc1 | – | – | –
3.4 | 3.1 | 2.5 | – | – | Oc1ccc(/C=C/c2cccc(/C=C/c3ccc(O)cc3)c2)cc1 | – | – | –
4.5 | 3.8 | 0.19 | – | – | Oc1ccc(/C=C/c2ccc(/C=C/c3cc(O)cc(O)c3)cc2)cc1 | – | – | –
5.1 | 9.6 | 0.16 | Active | inactive | Oc1cc(O)cc(/C=C/c2ccc(/C=C/c3cc(O)cc(O)c3)cc2)c1 | Active | Active | inactive
5.6 | 8.1 | 0.16 | – | – | Oc1ccc(/C=C/c2ccc(/C=C/c3ccccc3)cc2)cc1 | – | – | –
1.8 | 5.2 | 9.2 | – | – | Oc1ccc(/C=C/c2ccc(O)cc2)cc1 [TRANS-4,4'-DIHYDROXYSTILBENE] | – | – | –
3.1 | 14 | 0.0095 | Active | inactive | Oc1ccc(/C=C/c2ccc(/C=C/c3ccc(O)cc3)cc2)cc1 | Active | Active | inactive
3.5 | 9 | 3.5 | – | – | Oc1ccc(/C=C/c2ccc(/C=C/c3cccc(O)c3)cc2)cc1 | – | – | –
4 | 5.1 | 6.3 | – | – | Oc1ccc(/C=C/c2ccccc2/C=C/c2ccc(O)cc2)cc1 | – | – | –
4 | 11 | 0.8 | – | – | Oc1ccccc1/C=C/c1ccc(/C=C/c2ccccc2O)cc1 | – | – | –
> 100 | 9.6 | 0.0053 | Active | inactive | Oc1cccc(/C=C/c2ccc(/C=C/c3cccc(O)c3)cc2)c1 | Active | Active | inactive
9.1 | 5.6 | 0.2 | – | – | Oc1cccc(/C=C/c2ccc(/C=C/c3ccc(O)c(O)c3)cc2)c1 | – | – | –

SMILES | IC50 [1] [µM] | Ratio (Mus musculus [2]) | Kd [3] [µM] | Activity [4] | Activity [5] | Activity (Mus musculus [6]) | Activity (Mus musculus [7]) | Activity (Mus musculus [8])
O=c1c(O)c(-c2ccc(O)c(O)c2)oc2cc(O)cc(O)c12 [QUERCETIN] | 1.3 | – | – | – | – | – | – | –
